In ChEMBL document CHEMBL5042469, “Unique Molecular Interaction with the Histone Deacetylase 6 Catalytic Tunnel: Crystallographic and Biological Characterization of a Model Chemotype” (J Med Chem, 2021):

Columns and labels:
[1] = tested on: MV4-11; assay: Induction of apoptosis in human MV4-11 cells assessed as early apoptotic cells at 4 uM incubated for 15 mins by Annexin-V/FITC staining based FACS analysis (reference value: 7.28%); assay type: functional; details: 0.25 h
In short: (§1)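 MV4-11 cells were dosed, then washed twice in cold PBS and resuspended in binding buffer at 1×10^6 cells/mL. Cells were stained with FITC-annexin V and propidium iodide for 15 min in the dark, diluted with binding buffer and analysed by flow cytometry within 1 h. Quadrants: LL viable, LR early apoptotic, UR late apoptotic. Duplicate experiments averaged; DMSO control.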

[2] = tested on: MV4-11; assay: Induction of apoptosis in human MV4-11 cells assessed as late apoptotic cells at 1 uM incubated for 15 mins by Annexin-V/FITC staining based FACS analysis (reference value: 4.36%); assay type: functional; details: 0.25 h; in short: as §1
[3] = tested on: MV4-11; assay: Induction of apoptosis in human MV4-11 cells assessed as viable cells at 2 uM incubated for 15 mins by Annexin-V/FITC staining based FACS analysis (reference value: 84.58%); assay type: functional; details: MV4-11, 0.25 h, read-out: Activity; in short: as §1
[4] = tested on: MV4-11; assay: Induction of apoptosis in human MV4-11 cells assessed as late apoptotic cells at 0.50 uM incubated for 15 mins by Annexin-V/FITC staining based FACS analysis (reference value: 4.36%); assay type: functional; details: dose 0.5 µM, 0.25 h; in short: as §1
[5] = tested on: MV4-11; assay: Induction of apoptosis in human MV4-11 cells assessed as early apoptotic cells at 0.25 uM incubated for 15 mins by Annexin-V/FITC staining based FACS analysis (reference value: 7.28%); assay type: functional; in short: as §1
[6] = tested on: MV4-11; assay: Induction of apoptosis in human MV4-11 cells assessed as late apoptotic cells at 4 uM incubated for 15 mins by Annexin-V/FITC staining based FACS analysis (reference value: 4.36%); assay type: functional; details: 0.25 h; in short: as §1
[7] = tested on: MV4-11; assay: Induction of apoptosis in human MV4-11 cells assessed as late apoptotic cells at 2 uM incubated for 15 mins by Annexin-V/FITC staining based FACS analysis (reference value: 4.17%); assay type: functional; details: 0.25 h; in short: as §1
[8] = tested on: MV4-11; assay: Induction of apoptosis in human MV4-11 cells assessed as viable cells at 0.25 uM incubated for 15 mins by Annexin-V/FITC staining based FACS analysis (reference value: 35.53%); assay type: functional; details: MV4-11, 0.25 h, read-out: Activity; in short: as §1
[9] = target: T1, Protein deacetylase HDAC6 (Homo sapiens, UniProt Q9UBN7); assay: Binding affinity to human HDAC6 by jump dilution assay
T1 sequence (Q9UBN7 whole entry): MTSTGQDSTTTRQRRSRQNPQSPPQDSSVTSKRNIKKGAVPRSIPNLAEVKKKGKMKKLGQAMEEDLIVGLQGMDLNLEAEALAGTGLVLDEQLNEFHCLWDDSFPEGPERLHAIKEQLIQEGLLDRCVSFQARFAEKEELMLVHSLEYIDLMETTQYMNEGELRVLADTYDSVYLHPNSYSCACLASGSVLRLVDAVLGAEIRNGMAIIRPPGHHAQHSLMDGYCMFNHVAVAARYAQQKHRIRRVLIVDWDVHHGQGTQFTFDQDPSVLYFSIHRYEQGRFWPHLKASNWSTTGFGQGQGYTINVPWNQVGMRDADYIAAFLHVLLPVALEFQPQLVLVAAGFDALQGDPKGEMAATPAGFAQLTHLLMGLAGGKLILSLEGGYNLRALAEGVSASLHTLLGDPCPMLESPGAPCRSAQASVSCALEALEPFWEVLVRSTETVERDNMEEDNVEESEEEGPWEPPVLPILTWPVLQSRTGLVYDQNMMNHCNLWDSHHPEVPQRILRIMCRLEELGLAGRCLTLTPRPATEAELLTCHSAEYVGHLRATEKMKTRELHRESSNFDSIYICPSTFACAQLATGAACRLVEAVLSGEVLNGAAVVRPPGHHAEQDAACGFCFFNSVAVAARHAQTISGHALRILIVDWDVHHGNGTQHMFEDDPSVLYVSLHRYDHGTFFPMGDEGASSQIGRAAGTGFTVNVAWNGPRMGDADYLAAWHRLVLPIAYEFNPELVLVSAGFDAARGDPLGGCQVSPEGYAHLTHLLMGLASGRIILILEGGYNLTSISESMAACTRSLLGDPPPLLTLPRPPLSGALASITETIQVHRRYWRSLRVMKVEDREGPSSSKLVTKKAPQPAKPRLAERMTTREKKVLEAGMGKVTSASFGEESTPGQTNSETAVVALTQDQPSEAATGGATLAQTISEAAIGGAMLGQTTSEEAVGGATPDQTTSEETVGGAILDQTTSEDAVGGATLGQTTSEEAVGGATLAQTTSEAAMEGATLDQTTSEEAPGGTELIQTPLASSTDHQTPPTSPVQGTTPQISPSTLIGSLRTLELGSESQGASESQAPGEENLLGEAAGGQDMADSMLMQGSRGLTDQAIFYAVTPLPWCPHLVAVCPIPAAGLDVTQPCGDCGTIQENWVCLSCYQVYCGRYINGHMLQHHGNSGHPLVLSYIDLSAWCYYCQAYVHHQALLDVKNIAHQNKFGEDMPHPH

[10] = tested on: MV4-11; assay: Induction of apoptosis in human MV4-11 cells assessed as viable cells at 1 uM incubated for 15 mins by Annexin-V/FITC staining based FACS analysis (reference value: 35.53%); assay type: functional; details: MV4-11, 0.25 h, read-out: Activity; in short: as §1
[11] = Stability in human whole blood assessed as compound remaining measured after 15 mins; assay type: ADME, tissue-based; details: read-out: Stability
[12] = Stability in mouse plasma assessed as compound remaining measured after 30 mins; assay type: ADME, cell-free; details: read-out: Stability
[13] = target: Histone deacetylase 9 (Homo sapiens, UniProt Q9UKV0); assay: Inhibition of full length human HDAC9 using FAM-labeled acetylated peptide as substrate by electrophoretic mobility shift assay
In short: (§2)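 Full-length human HDAC isoform enzymatic assay by electrophoretic mobility shift, using a FAM-labelled acetylated peptide substrate. […] Values are the mean of duplicate experiments with 95% confidence intervals.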

[14] = tested on: MV4-11; assay: Induction of apoptosis in human MV4-11 cells assessed as early apoptotic cells at 2 uM incubated for 15 mins by Annexin-V/FITC staining based FACS analysis (reference value: 0.70%); assay type: functional; details: 0.25 h; in short: as §1
[15] = target: Histone deacetylase 4 (Homo sapiens, UniProt P56524); assay: Inhibition of full length human HDAC4 using FAM-labeled acetylated peptide as substrate by electrophoretic mobility shift assay; in short: as §2
[16] = tested on: MV4-11; assay: Induction of apoptosis in human MV4-11 cells assessed as viable cells at 2 uM incubated for 15 mins by Annexin-V/FITC staining based FACS analysis (reference value: 35.53%); assay type: functional; details: MV4-11, 0.25 h, read-out: Activity; in short: as §1
[17] = tested on: MV4-11; assay: Induction of apoptosis in human MV4-11 cells assessed as late apoptotic cells at 1 uM incubated for 15 mins by Annexin-V/FITC staining based FACS analysis (reference value: 4.17%); assay type: functional; details: 0.25 h; in short: as §1
[18] = target: Polyamine deacetylase HDAC10 (Homo sapiens, UniProt Q969S8); assay: Inhibition of full length human HDAC10 using FAM-labeled acetylated peptide as substrate by electrophoretic mobility shift assay; in short: as §2
[19] = Half life in human whole blood incubated for 1 hr; assay type: ADME, tissue-based
In short: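 Compound was incubated in mouse plasma or in pooled human whole blood. […] Triplicate studies, averaged.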

[20] = tested on: MV4-11; assay: Induction of apoptosis in human MV4-11 cells assessed as early apoptotic cells at 1 uM incubated for 15 mins by Annexin-V/FITC staining based FACS analysis (reference value: 0.70%); assay type: functional; details: 0.25 h; in short: as §1

Histone deacetylase 9, sequence (Q9UKV0 whole entry, canonical isoform): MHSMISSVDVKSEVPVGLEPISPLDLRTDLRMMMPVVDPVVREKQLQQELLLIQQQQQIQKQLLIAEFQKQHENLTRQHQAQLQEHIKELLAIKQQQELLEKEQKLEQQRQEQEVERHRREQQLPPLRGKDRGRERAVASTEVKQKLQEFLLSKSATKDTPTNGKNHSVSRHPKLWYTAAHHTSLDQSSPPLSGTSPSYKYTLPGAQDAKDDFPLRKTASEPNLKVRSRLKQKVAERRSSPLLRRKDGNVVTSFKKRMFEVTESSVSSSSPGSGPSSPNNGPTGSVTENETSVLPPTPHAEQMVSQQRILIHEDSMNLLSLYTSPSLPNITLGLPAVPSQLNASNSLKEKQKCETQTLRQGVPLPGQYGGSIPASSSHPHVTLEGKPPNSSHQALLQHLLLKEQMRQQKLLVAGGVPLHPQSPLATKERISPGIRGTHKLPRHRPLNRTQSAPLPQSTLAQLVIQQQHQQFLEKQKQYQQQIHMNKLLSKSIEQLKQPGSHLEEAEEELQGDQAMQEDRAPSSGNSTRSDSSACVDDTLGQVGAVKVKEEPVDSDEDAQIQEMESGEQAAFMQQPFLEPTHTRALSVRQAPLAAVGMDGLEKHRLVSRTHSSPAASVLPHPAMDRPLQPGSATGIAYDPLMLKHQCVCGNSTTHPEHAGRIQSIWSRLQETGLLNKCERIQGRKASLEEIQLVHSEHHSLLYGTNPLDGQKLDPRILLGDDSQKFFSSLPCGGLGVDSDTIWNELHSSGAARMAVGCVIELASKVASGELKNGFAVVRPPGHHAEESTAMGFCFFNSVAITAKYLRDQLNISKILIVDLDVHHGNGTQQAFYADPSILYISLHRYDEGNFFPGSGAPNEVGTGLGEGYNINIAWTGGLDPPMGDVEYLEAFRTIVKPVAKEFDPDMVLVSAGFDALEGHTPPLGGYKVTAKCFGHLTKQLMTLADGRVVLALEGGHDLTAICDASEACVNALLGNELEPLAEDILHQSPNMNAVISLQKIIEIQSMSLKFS
Polyamine deacetylase HDAC10, sequence (Q969S8 whole entry): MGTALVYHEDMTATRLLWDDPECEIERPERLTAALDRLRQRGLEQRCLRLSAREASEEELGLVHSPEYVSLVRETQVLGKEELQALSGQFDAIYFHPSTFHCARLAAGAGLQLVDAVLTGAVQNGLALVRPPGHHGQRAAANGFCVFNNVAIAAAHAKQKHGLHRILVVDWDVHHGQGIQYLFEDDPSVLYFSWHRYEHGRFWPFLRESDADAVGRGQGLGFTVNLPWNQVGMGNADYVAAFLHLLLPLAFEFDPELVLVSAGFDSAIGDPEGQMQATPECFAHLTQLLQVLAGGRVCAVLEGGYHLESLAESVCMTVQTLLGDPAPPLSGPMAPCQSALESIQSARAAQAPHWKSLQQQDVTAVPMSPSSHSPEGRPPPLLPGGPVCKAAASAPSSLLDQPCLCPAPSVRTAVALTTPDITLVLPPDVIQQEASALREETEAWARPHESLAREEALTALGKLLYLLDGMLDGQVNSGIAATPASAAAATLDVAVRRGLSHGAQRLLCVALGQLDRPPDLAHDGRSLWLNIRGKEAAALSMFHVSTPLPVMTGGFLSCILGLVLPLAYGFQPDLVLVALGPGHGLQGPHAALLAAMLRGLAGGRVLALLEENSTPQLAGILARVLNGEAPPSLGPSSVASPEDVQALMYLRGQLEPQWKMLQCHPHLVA
Histone deacetylase 4, sequence (P56524 whole entry): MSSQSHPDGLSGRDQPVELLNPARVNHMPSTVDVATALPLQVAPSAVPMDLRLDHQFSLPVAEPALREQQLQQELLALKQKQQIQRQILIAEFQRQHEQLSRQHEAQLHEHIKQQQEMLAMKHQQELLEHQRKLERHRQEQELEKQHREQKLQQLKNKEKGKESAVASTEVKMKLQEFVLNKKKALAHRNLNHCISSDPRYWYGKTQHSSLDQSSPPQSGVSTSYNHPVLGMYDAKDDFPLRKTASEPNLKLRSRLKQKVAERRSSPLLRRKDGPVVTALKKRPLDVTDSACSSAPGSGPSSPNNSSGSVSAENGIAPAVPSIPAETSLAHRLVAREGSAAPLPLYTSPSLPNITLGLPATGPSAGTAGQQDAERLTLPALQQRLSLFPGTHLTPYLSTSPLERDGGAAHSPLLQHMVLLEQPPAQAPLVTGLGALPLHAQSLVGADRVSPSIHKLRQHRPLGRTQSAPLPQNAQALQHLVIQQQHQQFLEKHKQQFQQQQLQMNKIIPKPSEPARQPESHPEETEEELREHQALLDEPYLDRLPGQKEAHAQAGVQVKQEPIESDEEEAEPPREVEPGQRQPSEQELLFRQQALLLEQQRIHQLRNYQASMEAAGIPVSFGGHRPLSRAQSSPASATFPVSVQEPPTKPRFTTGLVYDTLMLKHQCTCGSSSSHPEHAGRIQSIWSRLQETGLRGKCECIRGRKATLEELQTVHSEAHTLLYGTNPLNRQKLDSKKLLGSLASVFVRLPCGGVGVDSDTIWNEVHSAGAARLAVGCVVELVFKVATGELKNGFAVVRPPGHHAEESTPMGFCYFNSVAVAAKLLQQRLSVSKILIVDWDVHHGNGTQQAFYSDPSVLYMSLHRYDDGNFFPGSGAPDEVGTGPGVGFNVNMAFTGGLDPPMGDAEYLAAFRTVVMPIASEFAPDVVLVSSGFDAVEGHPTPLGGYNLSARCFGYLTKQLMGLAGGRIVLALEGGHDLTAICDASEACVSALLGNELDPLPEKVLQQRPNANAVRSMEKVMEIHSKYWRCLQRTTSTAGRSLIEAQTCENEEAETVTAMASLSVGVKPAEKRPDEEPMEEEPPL

| Structure (SMILES) | Activity [1] | Activity [2] | viability at 2 µM [3] | Activity [4] | Activity [5] | Activity [6] | Activity [7] | viability at 0.25 µM [8] | Ki [9] | viability at 1 µM [10] | remaining at 0.25 h [11] | remaining at 0.5 h [12] | IC50 [13] | Activity [14] | IC50 [15] | viability at 2 µM [16] | Activity [17] | IC50 [18] | t1/2 [19] | Activity [20] |
| --- | --- | --- | --- | --- | --- | --- | --- | --- | --- | --- | --- | --- | --- | --- | --- | --- | --- | --- | --- | --- |
| O=C(CCCCCCNC(=O)c1cnc(N(c2ccccc2)c2ccccc2Cl)nc1)NO [CITARINOSTAT] | 38.98% | 9.54% | 42.4% | 5.77% | 7.93% | 15.54% |  |  |  |  |  |  |  |  |  |  |  |  |  |  |
| O=C(NO)c1ccc(CN(Cc2cccnc2)S(=O)(=O)c2cc(F)c(F)c(F)c2F)cc1 |  |  |  |  |  |  | 15.44% | 33.1% | 0.7 nM | 17.1% | 88% | 79.8% | 2750 nM | 2.45% | > 10000 nM | 9.59% | 6.87% | 572 nM | 1.8 h | 1.84% |
